The structures appear in SMILES notation.

Holding throughout (type): ADME
In data set [1] the target is T1, UDP-glucuronosyltransferase 1A10 (Homo sapiens, UniProt Q9HAW8).
T1 sequence (Q9HAW8 whole entry): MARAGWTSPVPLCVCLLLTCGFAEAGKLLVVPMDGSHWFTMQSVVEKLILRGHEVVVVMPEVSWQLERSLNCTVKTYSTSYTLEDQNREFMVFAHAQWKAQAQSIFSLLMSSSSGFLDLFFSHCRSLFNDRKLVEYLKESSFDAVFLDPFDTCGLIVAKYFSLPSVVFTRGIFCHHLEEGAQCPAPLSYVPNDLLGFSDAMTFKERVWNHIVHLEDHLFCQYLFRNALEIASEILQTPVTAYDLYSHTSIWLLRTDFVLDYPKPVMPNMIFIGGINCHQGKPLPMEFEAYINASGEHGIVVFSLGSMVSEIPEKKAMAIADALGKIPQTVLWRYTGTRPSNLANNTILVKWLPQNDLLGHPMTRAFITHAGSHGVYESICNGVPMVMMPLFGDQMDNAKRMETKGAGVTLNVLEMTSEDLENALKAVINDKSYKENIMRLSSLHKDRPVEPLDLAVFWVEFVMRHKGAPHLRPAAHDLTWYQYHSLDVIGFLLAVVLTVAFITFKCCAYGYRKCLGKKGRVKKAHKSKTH
The data set can be described thus: Drug metabolism assessed as recombinant human C-terminal His-tagged UGT1A10-mediated estriol-3-glucuronide formation after 15 to 60 mins by Michaelis-Menten equation analysis in presence of UDPGA. To be noted: recombinant enzyme. An outline of the steps: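 For kinetics, the aglycone ranged from 0.2 to 300 μM in DMSO (10% final) with 5 mM UDPGA, 10 mM MgCl₂ and 50 mM phosphate pH 7.4. Enzyme was UGT-enriched insect cell membranes. Incubation was 15–60 min at 37°C, in triplicate, keeping substrate consumption ≤10%. Products were measured by HPLC and fitted to Michaelis-Menten. Rates were normalized to expression level.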

For another data set, the system named is Liver microsome. The data set can be described thus: Drug metabolism in human liver microsomes assessed as estriol-3-glucuronide formation after 15 to 60 mins by Michaelis-Menten equation analysis in presence of UDPGA. In outline: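 Pooled human liver microsomes (30 donors), 0.5 or 10 µg, with alamethicin at 5% of total protein. Incubated with 50 mM phosphate pH 7.4, 10 mM MgCl₂, 5 mM UDPGA and 10% DMSO for 15–60 min at 37°C. Each glucuronide regioisomer quantified by HPLC, in triplicate, with substrate consumption at or below 10%.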
In general terms: Liver microsomes are a subcellular fraction often used to study metabolism.

Data set [2] concerns the target T2, UDP-glucuronosyltransferase 2B4 (Homo sapiens, UniProt P06133).
T2 sequence (P06133 whole entry): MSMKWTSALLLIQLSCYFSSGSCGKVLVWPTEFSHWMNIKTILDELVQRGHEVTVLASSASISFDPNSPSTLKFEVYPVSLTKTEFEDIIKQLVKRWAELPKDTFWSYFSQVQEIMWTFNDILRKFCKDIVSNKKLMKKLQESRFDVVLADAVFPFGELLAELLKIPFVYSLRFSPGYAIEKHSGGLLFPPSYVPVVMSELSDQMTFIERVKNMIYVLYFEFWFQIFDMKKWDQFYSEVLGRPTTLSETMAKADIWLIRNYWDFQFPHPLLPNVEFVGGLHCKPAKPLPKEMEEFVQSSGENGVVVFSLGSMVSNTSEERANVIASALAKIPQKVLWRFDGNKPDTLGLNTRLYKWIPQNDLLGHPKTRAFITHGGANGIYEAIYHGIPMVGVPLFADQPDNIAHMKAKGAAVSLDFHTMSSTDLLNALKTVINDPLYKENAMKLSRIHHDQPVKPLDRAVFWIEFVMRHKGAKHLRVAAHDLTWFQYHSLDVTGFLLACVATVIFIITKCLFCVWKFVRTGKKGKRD
Put plainly: Drug metabolism assessed as recombinant human C-terminal His-tagged UGT2B4-mediated estriol-16-glucuronide formation after 15 to 60 mins by Michaelis-Menten equation analysis in presence of UDPGA. To be noted: recombinant enzyme.

The target of data set [3] is T3, UDP-glucuronosyltransferase 2B17 (Homo sapiens, UniProt O75795).
T3 sequence (O75795 whole entry): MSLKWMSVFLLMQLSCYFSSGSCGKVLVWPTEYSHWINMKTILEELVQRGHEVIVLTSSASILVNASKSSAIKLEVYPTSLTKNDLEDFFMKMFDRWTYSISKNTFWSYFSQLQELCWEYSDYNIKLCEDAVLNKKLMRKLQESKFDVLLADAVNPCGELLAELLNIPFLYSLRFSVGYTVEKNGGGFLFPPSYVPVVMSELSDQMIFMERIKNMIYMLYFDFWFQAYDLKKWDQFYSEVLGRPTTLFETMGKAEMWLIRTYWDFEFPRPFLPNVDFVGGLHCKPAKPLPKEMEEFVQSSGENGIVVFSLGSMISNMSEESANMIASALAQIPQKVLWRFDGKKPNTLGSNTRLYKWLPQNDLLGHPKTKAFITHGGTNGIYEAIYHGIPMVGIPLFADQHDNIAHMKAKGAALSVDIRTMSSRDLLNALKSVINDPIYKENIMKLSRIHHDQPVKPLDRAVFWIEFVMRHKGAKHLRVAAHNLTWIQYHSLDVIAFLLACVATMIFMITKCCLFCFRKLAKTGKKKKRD
Put plainly: Drug metabolism assessed as recombinant human C-terminal His-tagged UGT2B17-mediated 13-epiestradiol-17-glucuronide formation at 200 uM after 15 to 60 mins by HPLC analysis in presence of UDPGA. To be noted: recombinant enzyme. In outline: (§1)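 Screening at a single substrate concentration of 200 μM, in triplicate. The reaction used 5 or 50 µg of UGT-enriched insect cell membranes in 50 mM phosphate pH 7.4 with 10 mM MgCl₂ and 5 mM UDPGA, 10% final DMSO. Incubation was 15–60 min at 37°C. Perchloric acid stopped the reaction and supernatants were analysed by HPLC. Controls lacked UDPGA. Rates were normalized to relative UGT expression level.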

The target in data set [4] is T4, UDP-glucuronosyltransferase 2A1 (Homo sapiens, UniProt P0DTE4).
T4 sequence (P0DTE4 whole entry): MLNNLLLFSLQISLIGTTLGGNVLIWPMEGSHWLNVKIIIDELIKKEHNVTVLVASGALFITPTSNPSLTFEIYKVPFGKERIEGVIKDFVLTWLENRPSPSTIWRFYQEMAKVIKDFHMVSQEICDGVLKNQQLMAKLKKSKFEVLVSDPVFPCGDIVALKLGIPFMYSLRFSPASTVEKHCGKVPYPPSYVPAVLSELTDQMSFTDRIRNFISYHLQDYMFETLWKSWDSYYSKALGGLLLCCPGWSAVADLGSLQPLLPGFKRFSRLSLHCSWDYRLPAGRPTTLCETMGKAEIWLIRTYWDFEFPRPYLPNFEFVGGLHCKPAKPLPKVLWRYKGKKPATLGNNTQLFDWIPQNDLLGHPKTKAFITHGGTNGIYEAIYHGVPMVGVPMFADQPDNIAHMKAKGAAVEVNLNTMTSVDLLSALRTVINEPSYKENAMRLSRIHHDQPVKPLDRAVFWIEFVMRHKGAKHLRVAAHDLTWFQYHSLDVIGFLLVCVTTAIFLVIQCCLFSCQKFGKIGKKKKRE
Put plainly: Drug metabolism assessed as recombinant human C-terminal His-tagged UGT2A1-mediated estradiol-3-glucuronide/estradiol-17-glucuronide formation at 200 uM after 15 to 60 mins by HPLC analysis in presence of UDPGA. To be noted: recombinant enzyme. An outline of the steps:
as §1

Regarding `C[C@]12CC[C@@H]3c4ccc(O)cc4CC[C@H]3[C@@H]1C[C@@H](O)[C@@H]2O` [ESTRIOL], in data set [1], the Drug metabolism came out at 840 pmol/min/mg. For the same compound, in the data set with Liver microsome, the Km (as a rule, the substrate concentration at which the rate is half of its maximum) is 313 µM and the Vmax (commonly the rate approached at saturating substrate) amounted to 95 pmol/min/mg. Moreover, the Drug metabolism in data set [2] stood at 4 pmol/min/mg.

Take `C[C@@]12CC[C@@H]3c4ccc(O)cc4CC[C@H]3[C@@H]1CC[C@@H]2O`: the Drug metabolism result in data set [3] was “metabolite_detected”.

Take `C[C@]12CC[C@@H]3c4ccc(O)cc4CC[C@H]3[C@@H]1CC[C@@H]2O` [ESTRADIOL]: in data set [4], the Drug metabolism entry is “metabolite_detected”.
